# Assay results taken from ChEMBL document CHEMBL5046294, “Rational Design, Chemical Syntheses, and Biological Evaluations of Peripherally Selective Mu Opioid Receptor Ligands as Potential Opioid Induced Constipation Treatment” (J Med Chem, 2022).
# Activity calls are given as the source filed them.
# What was measured:
# [1] = tested on: Mus musculus; assay: Gastroprokinetic activity in Swiss Webster mouse assessed as stimulation of gastrointestinal motility by measuring time required to defecation of red fecal pellet at 10 mg/kg, po incubated for 20 mins by carmine red dye assay; assay type: functional
# Procedure, shortened: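 Male Swiss Webster mice (5–8 weeks, 25–35 g), singly caged, 5–6 per group. Compound or vehicle was given by oral gavage 5 min before s.c. morphine (10 or 5 mg/kg) or vehicle. Oral vehicle was also given to naïve and morphine groups. 20 min after morphine, mice received 0.2 mL of 6% carmine red in 0.5% CMC p.o. (time 0). Time to the first red pellet was recorded, with a 6 h cut-off. One-way ANOVA with Dunnett test.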
# [2] = tested on: Mus musculus; assay: Gastroprokinetic activity in Swiss Webster mouse assessed as stimulation of gastrointestinal motility by measuring time required to defecation of red fecal pellet at 10 mg/kg, sc incubated for 20 mins by carmine red dye assay; assay type: functional
# Procedure, shortened: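 Male Swiss Webster mice (5–8 weeks, 25–35 g), singly caged, 5–6 per group. Compound or vehicle was given s.c. 5 min before morphine 10 mg/kg (or vehicle). 20 min after morphine, mice received 0.2 mL of 6% carmine red dye in 0.5% carboxymethyl cellulose orally, set as time 0. Latency to the first red fecal pellet was measured, with a 6 h cut-off. One-way ANOVA followed by Dunnett test.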
# [3] = tested on: Mus musculus; assay: Gastroprokinetic activity in Swiss Webster mouse assessed as stimulation of gastrointestinal motility by measuring time required to defecation of red fecal pellet at 5 mg/kg, po incubated for 20 mins by carmine red dye assay; assay type: functional
# Procedure, shortened: (§1)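 Male Swiss Webster mice, 5–6 per group, housed singly. Compound or vehicle given s.c. or by oral gavage 5 min before morphine (10 or 5 mg/kg) or vehicle. 20 min after morphine, 0.2 mL of 6% carmine red in 0.5% CMC given orally (time 0). Time to first red pellet recorded, 6-h cutoff. Dunnett-corrected one-way ANOVA.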
# [4] = tested on: Mus musculus; assay: Antinociceptive activity against Swiss Webster mouse assessed as tail withdrawal latency from warm water by measuring maximum possible effect at 10 mg/kg, sc measured after 20 mins by warm water tail immersion assay; assay type: functional
# Procedure, shortened: (§2)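 Male Swiss Webster mice, 5–8 weeks, 25–35 g, 6 per group. Tail immersed (distal third) in water at 56 ± 0.1 °C. Mice included only with baseline latency 2–4 s. Compound 10 mg/kg s.c.; in the challenge arm it was given 5 min before morphine 10 mg/kg s.c. Latency read 20 min after injection, 10-s cutoff. %MPE = (test − control)/(10 − control) × 100. Dunnett-corrected one-way ANOVA.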
# [5] = biological target: T1, Kappa-type opioid receptor (Mus musculus, UniProt P33534); assay: Binding affinity to mouse kappa opioid receptor expressed in CHO cells in presence of U50488 incubated for 1.5 hrs by competitive radioligand binding assay; assay type: cell-based
# Procedure, shortened: (§3)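 Competition binding. Membranes (30 μg protein) from CHO cells with mouse MOR or KOR, or human DOR. Incubated with radioligand and varying test concentrations in TME buffer, pH 7.4, 1.5 h at 30 °C. Filtration harvest. Nonspecific binding defined with 5 μM naltrexone (MOR), U50,488 (KOR) or SNC80 (DOR). IC₅₀ by nonlinear regression, converted to Ki by Cheng-Prusoff. Selectivity ratios taken from these Ki values. At least three independent experiments.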
# [6] = biological target: T2, Mu-type opioid receptor (Mus musculus, UniProt P42866); assay: Binding affinity to mouse mu opioid receptor expressed in CHO cells in presence of naltrexone incubated for 1.5 hrs by competitive radioligand binding assay; assay type: cell-based; procedure, shortened: as §3
# [7] = tested on: Mus musculus; assay: Antinociceptive activity against sc dosed Swiss Webster mouse model assessed as effect on morphine induced antinociception by measuring tail withdrawal latency from warm water incubated for 5 mins followed by morphine addition measured after 20 mins by warm water tail immersion assay; assay type: functional; settings: for Activity: time 25.0 min; procedure, shortened: as §2
# [8] = biological target: T2, Mu-type opioid receptor; assay: Antagonist activity at mouse mu opioid receptor expressed in CHO cell membrane assessed as reduction in DAMGO-induced […]-GTPgammaS binding incubated for 1.5 hrs by liquid scintillation counting method; assay type: functional, cell membranes
# [9] = Selectivity index, ratio of Ki for binding affinity to human delta opioid receptor to Ki for binding affinity to mouse mu opioid receptor; procedure, shortened: as §3
# [10] = biological target: T3, Delta-type opioid receptor (Homo sapiens, UniProt P41143); assay: Binding affinity to human delta opioid receptor in presence of SNC80 incubated for 1.5 hrs by competitive radioligand binding assay; procedure, shortened: as §3
# [11] = tested on: Mus musculus; assay: Antinociceptive activity against Swiss Webster mouse assessed as tail withdrawal latency from warm water by measuring maximum possible effect at 10 mg/kg, sc incubated for 5 mins followed by morphine addition measured after 20 mins by warm water tail immersion assay; assay type: functional; settings: time 25 min; procedure, shortened: as §2
# [12] = biological target: Mu-type opioid receptor (Mus musculus) (UniProt P42866); assay: Antagonist activity at mouse mu opioid receptor expressed in CHO cell membrane assessed as reduction in DAMGO-induced […]-GTPgammaS binding by measuring maximal efficacy incubated for 1.5 hrs by liquid scintillation counting method relative to control; assay type: functional, cell membranes
# Procedure, shortened: (§4)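 [³⁵S]GTPγS binding. Membranes (10 μg protein) from CHO cells expressing MOR, KOR or DOR. Buffer TME (50 mM Tris, 3 mM MgCl₂, 0.2 mM EGTA, pH 7.4) with 100 mM NaCl, 20 μM GDP and 0.1 nM [³⁵S]GTPγS. Test compound at varying concentrations. Incubation 1.5 h at 30 °C. Nonspecific binding with 20 μM unlabeled GTPγS. Reference full agonist at 3 μM: DAMGO (MOR), U50488H (KOR), SNC80 (DOR). Filtration, then scintillation counting. Duplicates, at least three repeats.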
# [13] = species: Mus musculus; assay: Selectivity index, ratio of Ki for binding affinity to mouse kappa opioid receptor to Ki for binding affinity to mouse mu opioid receptor; procedure, shortened: as §3
# [14] = biological target: T4, Kappa-type opioid receptor (Homo sapiens, UniProt P41145); assay: Displacement of [3H]-U69593 from human recombinant kappa opioid receptor by radioligand binding assay
# [15] = tested on: Mus musculus; assay: Gastroprokinetic activity in Swiss Webster mouse assessed as stimulation of gastrointestinal motility by measuring time required to defecation of red fecal pellet at 10 mg/kg, po incubated for 5 mins followed by morphine addition at 5 mg/kg and measured after 20 mins by carmine red dye assay; assay type: functional; settings: time 25 min; procedure, shortened: as §1
# [16] = biological target: T4, Kappa-type opioid receptor; assay: Antagonist activity at human recombinant kappa opioid receptor assessed as reduction in U50,488H-induced […]-GTPgammaS binding; assay type: functional
# [17] = biological target: Mu-type opioid receptor (Homo sapiens, UniProt P35372); assay: Antagonist activity at human recombinant mu opioid receptor assessed as reduction in DAMGO-induced […]-GTPgammaS binding; assay type: functional
# [18] = tested on: Mus musculus; assay: Reversal of morphine induced constipation in Swiss Webster mouse at 10 mg/kg, po for 5 mins followed by morphine addition at 5 mg/kg and measured after 20 mins by carmine red dye assay; assay type: functional; procedure, shortened: as §1
# [19] = biological target: T4, Kappa-type opioid receptor; assay: Antagonist activity at kappa opioid receptor (unknown origin) expressed in CHO cell membrane assessed as reduction in U50,488H -induced […]-GTPgammaS binding by measuring maximal efficacy incubated for 1.5 hrs by liquid scintillation counting method relative to control; assay type: functional, cell membranes; procedure, shortened: as §4
# [20] = tested on: Mus musculus; assay: Gastroprokinetic activity in Swiss Webster mouse assessed as stimulation of gastrointestinal motility by measuring time required to defecation of red fecal pellet at 10 mg/kg, po incubated for 5 mins followed by morphine addition at 10 mg/kg and measured after 20 mins by carmine red dye assay; assay type: functional; settings: time 25 min; procedure, shortened: as §1
# [21] = biological target: T1, Kappa-type opioid receptor; assay: Antagonist activity at kappa opioid receptor (unknown origin) expressed in CHO cell membrane assessed as reduction in U50,488H-induced […]-GTPgammaS binding incubated for 1.5 hrs by liquid scintillation counting method; assay type: functional, cell membranes
# [22] = biological target: T3, Delta-type opioid receptor; assay: Antagonist activity at human delta opioid receptor expressed in CHO cell membrane assessed as reduction in SNC80-induced […]-GTPgammaS binding by measuring maximal efficacy incubated for 1.5 hrs by liquid scintillation counting method relative to control; assay type: functional, cell membranes; procedure, shortened: as §4
# [23] = biological target: T3, Delta-type opioid receptor; assay: Antagonist activity at human delta opioid receptor expressed in CHO cell membrane assessed as reduction in SNC80-induced […]-GTPgammaS binding incubated for 1.5 hrs by liquid scintillation counting method; assay type: functional, cell membranes
# [24] = tested on: Mus musculus; assay: Gastroprokinetic activity in Swiss Webster mouse assessed as stimulation of gastrointestinal motility by measuring time required to defecation of red fecal pellet at 10 mg/kg, sc incubated for 5 mins followed by morphine addition at 10 mg/kg and measured after 20 mins by carmine red dye assay; assay type: functional; settings: time 25 min; procedure, shortened: as §1
# [25] = tested on: Mus musculus; assay: Reversal of morphine induced constipation in Swiss Webster mouse at 10 mg/kg, po for 5 mins followed by morphine addition measured after 20 mins by carmine red dye assay relative to control; assay type: functional; settings: time 25 min; procedure, shortened: as §1
structure (smiles),measurement,setting,value
CN1CC[C@]23c4c5ccc(O)c4O[C@H]2[C@@H](O)C=C[C@H]3[C@H]1C5 [MORPHINE],Time,[1],115 min
same,Time,[2],124 min
same,Time,[3],105 min
O=C(N[C@@H]1CC[C@@]2(O)[C@H]3Cc4ccc(O)c5c4[C@@]2(CCN3CC2CC2)[C@H]1O5)c1ncc[nH]1,Activity,[4],inactive
same,Ki,[5],4.8 nM
same,Ki,[6],0.44 nM
same,Activity,[7],inactive
same,EC50,[8],1.74 nM
same,Ratio Ki,[9],335
same,Ki,[10],146 nM
same,MPE,[11],32.7%
same,Emax,[12],7.5%
same,Ratio Ki,[13],11
O=C(N[C@H]1CC[C@@]2(O)[C@H]3Cc4ccc(O)c5c4[C@@]2(CCN3CC2CC2)[C@H]1O5)c1ncc[nH]1,Activity,[4],inactive
same,Ki,[5],1.77 nM
same,Ki,[6],0.47 nM
same,AD50,[7]; time 25 min,5.3 mg/kg
same,EC50,[8],2.01 nM
same,Ratio Ki,[9],152
same,Ki,[10],70.9 nM
same,MPE,[11],9.2%
same,Emax,[12],7.85%
same,Ratio Ki,[13],4
C[N@+]1(CC2CC2)CC[C@]23c4c5ccc(O)c4O[C@H]2C(=O)CC[C@@]3(O)[C@H]1C5 [METHYLNALTREXONE],Ki,[14],32.1 nM
same,Time,[15],111 min
same,EC50,[16],> 10 µM
same,EC50,[17],> 10 µM
same,Activity,[18]; time 25.0 min,inactive
O=C(Cc1cc[nH]n1)N[C@H]1CC[C@@]2(O)[C@H]3Cc4ccc(O)c5c4[C@@]2(CCN3CC2CC2)[C@H]1O5,Emax,[19]; filed as antagonist,49.9%
same,Time,[20],57 min
same,Activity,[4],inactive
same,Ki,[5],154 nM
same,EC50,[21],99 nM
same,Ki,[6],1.05 nM
same,Emax,[22]; filed as antagonist,69.3%
same,Activity,[7],inactive
same,EC50,[8],6.17 nM
same,Ki,[10],195 nM
same,EC50,[23],20.5 nM
same,Time,[24],154 min
O=C(N[C@@H]1CC[C@@]2(O)[C@H]3Cc4ccc(O)c5c4[C@@]2(CCN3CC2CC2)[C@H]1O5)c1ccncc1,Time,[15],151 min
same,Activity,[18]; time 25.0 min,inactive
O=C(N[C@@H]1CC[C@@]2(O)[C@H]3Cc4ccc(O)c5c4[C@@]2(CCN3CC2CC2)[C@H]1O5)c1cnc[nH]1,Emax,[19],9.03%
same,Time,[20],71 min
same,Activity,[4],inactive
same,Time,[15],27 min
same,Ki,[5],18.8 nM
same,EC50,[21],11.7 nM
same,Ki,[6],0.58 nM
same,Emax,[22],22.1%
same,Activity,[7],inactive
same,EC50,[8],1.15 nM
same,Ki,[10],209 nM
same,Time,[24],137 min
same,Activity,[25],38%
same,Activity,[18]; time 25 min,75%
